Experiments:
BaF3 = assay: Antiproliferative activity against mouse BAF3 cell line transformed with TEL-FGFR3 construct after 48 hrs by luciferase bioluminescent assay; type: functional, cell-based; details: BaF3, 48 h
Summary of the method: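 IL-3-independent BaF3 or BaF3 Tel-TK cells were grown in RPMI-1640 with 10% FBS and seeded at 4250 cells/well in 384-well plates. Compound serially diluted in DMSO was pin-transferred, followed by 48 h at 37 °C, 5% CO2. Viability was read by Bright-Glo luciferase luminescence.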

Plasma = assay: Dose normalized AUC in plasma of RT112/luc1 cells implanted athymic nude mouse at 20 mg/kg, po by LC/MS/MS analysis; type: ADME, organism-based; design: dose 20 mg/kg, route oral; details: in vivo
Summary of the method: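 Female athymic nude mice carried subcutaneous RT112/luc1 tumors (5×10^6 cells, 50% Matrigel; about 300–400 mm3). Dosing was either 5 mg/kg iv by tail vein in NMP/PEG200 (1:9) or 20 mg/kg oral suspension in PEG300/D5W (2:1). Groups of mice (n = 4) were sacrificed at 0.083–24 h. Plasma and tumor levels were measured by LC-MS/MS (LOQ 5 ng/mL, 10 ng/g).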

[1] = target: RAC-alpha serine/threonine-protein kinase (Homo sapiens, UniProt P31749); assay: Inhibition of recombinant PKBalpha
Summary of the method: (§1)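 Purified recombinant kinases under optimized conditions with peptide substrates. ATP was set at each kinase's Km. Phosphorylation was read by microfluidic mobility-shift separation of substrate and product; IC50 determined.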

[2] = target: Protein kinase C alpha type (Homo sapiens, UniProt P17252); assay: Inhibition of recombinant PKCalpha; summary of the method: as §1
[3] = Inhibition of recombinant S6K
Summary of the method: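 Purified recombinant kinases with peptide substrates and ATP at each kinase's Km. Read-out was microfluidic mobility shift.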

Tumour = assay: Drug uptake in tumor of nude rowett rat bearing human RT112 cells at 4.25 mg/kg, po administered as a single dose after 7 hrs by LC-MS/MS analysis; type: ADME, organism-based, Neoplasm, RT-112; design: dose 4.25 mg/kg, route oral; details: in vivo
Summary of the method: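 Nude Rowett rats bearing subcutaneous RT112 tumors (n = 4) received a single gavage of monophosphate salt at 4.25 or 8.51 mg/kg free base in acetate buffer pH 4.6/PEG300. Tumors were collected at intervals after dosing, frozen and homogenized in an equal volume of ice-cold PBS. Compound levels were measured by LC-MS/MS (LOQ 3 ng/mL).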

Chain of RAC-alpha serine/threonine-protein kinase (P31749 whole entry): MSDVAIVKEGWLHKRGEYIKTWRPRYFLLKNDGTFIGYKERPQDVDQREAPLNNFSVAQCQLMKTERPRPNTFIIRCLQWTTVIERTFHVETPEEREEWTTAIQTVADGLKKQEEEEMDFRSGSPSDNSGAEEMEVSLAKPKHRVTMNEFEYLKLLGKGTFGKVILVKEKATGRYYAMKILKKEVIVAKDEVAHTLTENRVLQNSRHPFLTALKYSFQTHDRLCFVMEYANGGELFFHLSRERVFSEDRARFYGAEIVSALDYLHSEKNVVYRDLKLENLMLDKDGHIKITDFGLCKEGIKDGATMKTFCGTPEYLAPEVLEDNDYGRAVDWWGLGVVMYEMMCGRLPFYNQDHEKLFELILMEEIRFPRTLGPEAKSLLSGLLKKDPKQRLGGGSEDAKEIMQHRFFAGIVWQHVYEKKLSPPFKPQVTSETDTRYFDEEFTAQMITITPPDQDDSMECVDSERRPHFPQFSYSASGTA

IC50 (BaF3): 2 nM | AUC/dose (Plasma): 0.18 µM·h | IC50 [1]: > 10 µM | IC50 [2]: > 10 µM | IC50 [3]: > 10 µM | Drug uptake (Tumour): 0.65 nmol/g
Compound: CCN1CCN(c2ccc(Nc3cc(N(C)C(=O)Nc4c(Cl)c(OC)cc(OC)c4Cl)ncn3)cc2)CC1.O=P(O)(O)O [INFIGRATINIB PHOSPHATE]
